Measurements as given in ChEMBL document CHEMBL3044834, “Novel protoporphyrinogen oxidase inhibitors: 3H-pyrazolo[3,4-d][1,2,3]triazin-4-one derivatives” (J Agric Food Chem, 2008).

Columns and labels:
Type in all cases: functional
[1] = test system: Brassica rapa subsp. oleifera; test: Herbicidal activity against Brassica rapa subsp. oleifera assessed as inhibition of fresh weed plant weight at 375 g/ha using post-emergence treatment protocol
Summary of the method: (§1)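 Test compounds made up as emulsions by dissolving in 100 µL N,N-dimethylformamide, then adding a little Tween 20 and water. For post-emergence, weed seedlings at one leaf and one stem were sprayed at the same rates as the pre-emergence test. Fresh weight was recorded 15 days after treatment and expressed as percent inhibition versus controls. All treatments were run in triplicate.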

[2] = test system: Brassica rapa subsp. oleifera; test: Herbicidal activity against Brassica rapa subsp. oleifera assessed as inhibition of fresh weed plant weight at 375 g/ha using pre-emergence treatment protocol
Echinochloa crus-galli [3] = test: Herbicidal activity against Echinochloa crus-galli (barnyard grass) assessed as inhibition of fresh weed plant weight at 187.5 g/ha using post-emergence treatment protocol; summary of the method: as §1
Digitaria sanguinalis [4] = test: Herbicidal activity against Digitaria sanguinalis (hairy crabgrass) assessed as inhibition of fresh weed plant weight at 1500 g/ha using post-emergence treatment protocol; summary of the method: as §1
Echinochloa crus-galli [5] = test: Herbicidal activity against Echinochloa crus-galli (barnyard grass) assessed as inhibition of fresh weed plant weight at 93.75 g/ha using post-emergence treatment protocol; summary of the method: as §1
Amaranthus retroflexus [6] = test: Herbicidal activity against Amaranthus retroflexus assessed as inhibition of fresh weed plant weight at 187.5 g/ha using pre-emergence treatment protocol
[7] = test system: Brassica rapa subsp. oleifera; test: Herbicidal activity against Brassica rapa subsp. oleifera assessed as inhibition of fresh weed plant weight at 93.75 g/ha using post-emergence treatment protocol; summary of the method: as §1
[8] = test system: Brassica rapa subsp. oleifera; test: Herbicidal activity against Brassica rapa subsp. oleifera assessed as inhibition of fresh weed plant weight at 187.5 g/ha using post-emergence treatment protocol; summary of the method: as §1
[9] = test system: Brassica rapa subsp. oleifera; test: Herbicidal activity against Brassica rapa subsp. oleifera assessed as inhibition of fresh weed plant weight at 750 g/ha using pre-emergence treatment protocol
Echinochloa crus-galli [10] = test: Herbicidal activity against Echinochloa crus-galli (barnyard grass) assessed as inhibition of fresh weed plant weight at 1500 g/ha using post-emergence treatment protocol; summary of the method: as §1
[11] = test system: Brassica rapa subsp. oleifera; test: Herbicidal activity against Brassica rapa subsp. oleifera assessed as inhibition of fresh weed plant weight at 1500 g/ha using post-emergence treatment protocol; summary of the method: as §1
Echinochloa crus-galli [12] = test: Herbicidal activity against Echinochloa crus-galli (barnyard grass) assessed as inhibition of fresh weed plant weight at 187.5 g/ha using pre-emergence treatment protocol; summary of the method: as §1
Digitaria sanguinalis [13] = test: Herbicidal activity against Digitaria sanguinalis (hairy crabgrass) assessed as inhibition of fresh weed plant weight at 187.5 g/ha using post-emergence treatment protocol; summary of the method: as §1
Digitaria sanguinalis [14] = test: Herbicidal activity against Digitaria sanguinalis (hairy crabgrass) assessed as inhibition of fresh weed plant weight at 750 g/ha using pre-emergence treatment protocol
Echinochloa crus-galli [15] = test: Herbicidal activity against Echinochloa crus-galli (barnyard grass) assessed as inhibition of fresh weed plant weight at 375 g/ha using pre-emergence treatment protocol; summary of the method: as §1
Digitaria sanguinalis [16] = test: Herbicidal activity against Digitaria sanguinalis (hairy crabgrass) assessed as inhibition of fresh weed plant weight at 93.75 g/ha using pre-emergence treatment protocol
Digitaria sanguinalis [17] = test: Herbicidal activity against Digitaria sanguinalis (hairy crabgrass) assessed as inhibition of fresh weed plant weight at 93.75 g/ha using post-emergence treatment protocol; summary of the method: as §1
Amaranthus retroflexus [18] = test: Herbicidal activity against Amaranthus retroflexus assessed as inhibition of fresh weed plant weight at 375 g/ha using post-emergence treatment protocol; summary of the method: as §1
Digitaria sanguinalis [19] = test: Herbicidal activity against Digitaria sanguinalis (hairy crabgrass) assessed as inhibition of fresh weed plant weight at 750 g/ha using post-emergence treatment protocol; summary of the method: as §1
[20] = test system: Brassica rapa subsp. oleifera; test: Herbicidal activity against Brassica rapa subsp. oleifera assessed as inhibition of fresh weed plant weight at 93.75 g/ha using pre-emergence treatment protocol
Amaranthus retroflexus [21] = test: Herbicidal activity against Amaranthus retroflexus assessed as inhibition of fresh weed plant weight at 750 g/ha using post-emergence treatment protocol; summary of the method: as §1
Amaranthus retroflexus [22] = test: Herbicidal activity against Amaranthus retroflexus assessed as inhibition of fresh weed plant weight at 1500 g/ha using post-emergence treatment protocol; summary of the method: as §1
Echinochloa crus-galli [23] = test: Herbicidal activity against Echinochloa crus-galli (barnyard grass) assessed as inhibition of fresh weed plant weight at 93.75 g/ha using pre-emergence treatment protocol
Amaranthus retroflexus [24] = test: Herbicidal activity against Amaranthus retroflexus assessed as inhibition of fresh weed plant weight at 93.75 g/ha using pre-emergence treatment protocol
Amaranthus retroflexus [25] = test: Herbicidal activity against Amaranthus retroflexus assessed as inhibition of fresh weed plant weight at 375 g/ha using pre-emergence treatment protocol
[26] = test system: Brassica rapa subsp. oleifera; test: Herbicidal activity against Brassica rapa subsp. oleifera assessed as inhibition of fresh weed plant weight at 187.5 g/ha using pre-emergence treatment protocol
Amaranthus retroflexus [27] = test: Herbicidal activity against Amaranthus retroflexus assessed as inhibition of fresh weed plant weight at 750 g/ha using pre-emergence treatment protocol; summary of the method: as §1
[28] = test system: Brassica rapa subsp. oleifera; test: Herbicidal activity against Brassica rapa subsp. oleifera assessed as inhibition of fresh weed plant weight at 1500 g/ha using pre-emergence treatment protocol
Digitaria sanguinalis [29] = test: Herbicidal activity against Digitaria sanguinalis (hairy crabgrass) assessed as inhibition of fresh weed plant weight at 187.5 g/ha using pre-emergence treatment protocol
Amaranthus retroflexus [30] = test: Herbicidal activity against Amaranthus retroflexus assessed as inhibition of fresh weed plant weight at 93.75 g/ha using post-emergence treatment protocol; summary of the method: as §1
Echinochloa crus-galli [31] = test: Herbicidal activity against Echinochloa crus-galli (barnyard grass) assessed as inhibition of fresh weed plant weight at 375 g/ha using post-emergence treatment protocol; summary of the method: as §1
Echinochloa crus-galli [32] = test: Herbicidal activity against Echinochloa crus-galli (barnyard grass) assessed as inhibition of fresh weed plant weight at 1500 g/ha using pre-emergence treatment protocol
Amaranthus retroflexus [33] = test: Herbicidal activity against Amaranthus retroflexus assessed as inhibition of fresh weed plant weight at 187.5 g/ha using post-emergence treatment protocol; summary of the method: as §1
Echinochloa crus-galli [34] = test: Herbicidal activity against Echinochloa crus-galli (barnyard grass) assessed as inhibition of fresh weed plant weight at 750 g/ha using pre-emergence treatment protocol
Amaranthus retroflexus [35] = test: Herbicidal activity against Amaranthus retroflexus assessed as inhibition of fresh weed plant weight at 1500 g/ha using pre-emergence treatment protocol
Digitaria sanguinalis [36] = test: Herbicidal activity against Digitaria sanguinalis (hairy crabgrass) assessed as inhibition of fresh weed plant weight at 1500 g/ha using pre-emergence treatment protocol
Echinochloa crus-galli [37] = test: Herbicidal activity against Echinochloa crus-galli (barnyard grass) assessed as inhibition of fresh weed plant weight at 750 g/ha using post-emergence treatment protocol; summary of the method: as §1
[38] = test system: Brassica rapa subsp. oleifera; test: Herbicidal activity against Brassica rapa subsp. oleifera assessed as inhibition of fresh weed plant weight at 750 g/ha using post-emergence treatment protocol; summary of the method: as §1
Digitaria sanguinalis [39] = test: Herbicidal activity against Digitaria sanguinalis (hairy crabgrass) assessed as inhibition of fresh weed plant weight at 375 g/ha using post-emergence treatment protocol; summary of the method: as §1
Digitaria sanguinalis [40] = test: Herbicidal activity against Digitaria sanguinalis (hairy crabgrass) assessed as inhibition of fresh weed plant weight at 375 g/ha using pre-emergence treatment protocol

Compound | inhibition at 375 g/ha [2] [%] | inhibition at 1500 g/ha (Digitaria sanguinalis [4]) [%] | inhibition at 187.5 g/ha (Amaranthus retroflexus [6]) [%] | inhibition at 750 g/ha [9] [%] | inhibition at 1500 g/ha (Echinochloa crus-galli [10]) [%] | inhibition at 1500 g/ha [11] [%] | inhibition at 187.5 g/ha (Echinochloa crus-galli [12]) [%] | inhibition at 750 g/ha (Digitaria sanguinalis [14]) [%] | inhibition at 375 g/ha (Echinochloa crus-galli [15]) [%] | inhibition at 93.75 g/ha (Digitaria sanguinalis [16]) [%] | inhibition at 93.75 g/ha [20] [%] | inhibition at 1500 g/ha (Amaranthus retroflexus [22]) [%] | inhibition at 93.75 g/ha (Echinochloa crus-galli [23]) [%] | inhibition at 93.75 g/ha (Amaranthus retroflexus [24]) [%] | inhibition at 375 g/ha (Amaranthus retroflexus [25]) [%] | inhibition at 187.5 g/ha [26] [%] | inhibition at 750 g/ha (Amaranthus retroflexus [27]) [%] | inhibition at 1500 g/ha [28] [%] | inhibition at 187.5 g/ha (Digitaria sanguinalis [29]) [%] | inhibition at 1500 g/ha (Echinochloa crus-galli [32]) [%] | further results
C#CCN1C(=O)COc2cc(F)c(-n3nnc4nn(CC=C)cc4c3=O)cc21 | 100 | 32.7 | 100 | 100 | 38.7 | 70.9 | 13.3 | 67.4 | 49.1 | 6.1 | 26 | 100 | 3.5 | 100 | 100 | 90.8 | 100 | 100 | 16.3 | 100 | inhibition at 375 g/ha [1]: 38.9%; inhibition at 187.5 g/ha (Echinochloa crus-galli [3]): 14.7%; inhibition at 93.75 g/ha (Echinochloa crus-galli [5]): 12.1%; inhibition at 93.75 g/ha [7]: 0%; inhibition at 187.5 g/ha [8]: 0%; inhibition at 187.5 g/ha (Digitaria sanguinalis [13]): 0%; inhibition at 93.75 g/ha (Digitaria sanguinalis [17]): 0%; inhibition at 375 g/ha (Amaranthus retroflexus [18]): 48.8%; inhibition at 750 g/ha (Digitaria sanguinalis [19]): 0%; inhibition at 750 g/ha (Amaranthus retroflexus [21]): 100%; inhibition at 93.75 g/ha (Amaranthus retroflexus [30]): 30.6%; inhibition at 375 g/ha (Echinochloa crus-galli [31]): 17.6%; inhibition at 187.5 g/ha (Amaranthus retroflexus [33]): 40.5%; inhibition at 750 g/ha (Echinochloa crus-galli [34]): 95.7%; inhibition at 1500 g/ha (Amaranthus retroflexus [35]): 100%; inhibition at 1500 g/ha (Digitaria sanguinalis [36]): 80.7%; inhibition at 750 g/ha (Echinochloa crus-galli [37]): 23.6%; inhibition at 750 g/ha [38]: 50.4%; inhibition at 375 g/ha (Digitaria sanguinalis [39]): 0%; inhibition at 375 g/ha (Digitaria sanguinalis [40]): 24.5%
C=CCN1C(=O)COc2cc(F)c(-n3nnc4nn(CC=C)cc4c3=O)cc21 | 100 | 0 | 100 | 100 | 30.8 | 95.6 | 18.2 | 75.5 | 27.9 | 6.1 | 51.2 | 100 | 8.2 | 100 | 100 | 95.9 | 100 | 100 | 16.3 | 100 | inhibition at 375 g/ha [1]: 60.8%; inhibition at 187.5 g/ha (Echinochloa crus-galli [3]): 2.8%; inhibition at 93.75 g/ha (Echinochloa crus-galli [5]): 0%; inhibition at 93.75 g/ha [7]: 10.2%; inhibition at 187.5 g/ha [8]: 12.3%; inhibition at 187.5 g/ha (Digitaria sanguinalis [13]): 0%; inhibition at 93.75 g/ha (Digitaria sanguinalis [17]): 0%; inhibition at 375 g/ha (Amaranthus retroflexus [18]): 83.5%; inhibition at 750 g/ha (Digitaria sanguinalis [19]): 0%; inhibition at 750 g/ha (Amaranthus retroflexus [21]): 100%; inhibition at 93.75 g/ha (Amaranthus retroflexus [30]): 28.9%; inhibition at 375 g/ha (Echinochloa crus-galli [31]): 17.2%; inhibition at 187.5 g/ha (Amaranthus retroflexus [33]): 45.5%; inhibition at 750 g/ha (Echinochloa crus-galli [34]): 89.7%; inhibition at 1500 g/ha (Amaranthus retroflexus [35]): 100%; inhibition at 1500 g/ha (Digitaria sanguinalis [36]): 90%; inhibition at 750 g/ha (Echinochloa crus-galli [37]): 18.1%; inhibition at 750 g/ha [38]: 88.5%; inhibition at 375 g/ha (Digitaria sanguinalis [39]): 0%; inhibition at 375 g/ha (Digitaria sanguinalis [40]): 40.8%
C#CCN1C(=O)COc2cc(F)c(-n3nnc4c(cnn4C)c3=O)cc21 | 95.6 | 39.2 | 66 | 97.1 | 58.4 | 45.6 | 48.4 | 100 | 94.8 | 26.8 | 47.3 | 71.8 | 47.1 | 60.2 | 96.3 | 77.7 | 100 | 98.8 | 80 | 100 | inhibition at 750 g/ha (Echinochloa crus-galli [34]): 100%; inhibition at 1500 g/ha (Amaranthus retroflexus [35]): 100%; inhibition at 1500 g/ha (Digitaria sanguinalis [36]): 100%; inhibition at 375 g/ha (Digitaria sanguinalis [40]): 100%
